# This is a sample that favours compounds with a hit; in the whole collection about 1.7% have one here.
# CCR6 antagonist – CCR6 receptor antagonists, primary screen, cell-based, CHO-K1, luminescence, beta-arrestin, uHTS; inhibition, % at 20 µM; 340,000 compounds, 0.49% hits; CHO-K1 CCR6 PathHunter beta-arrestin, CCL20-stimulated; C-C chemokine receptor type 6 (Homo sapiens), P51684;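 active means compounds whose inhibition of the agonist-driven luminescence signal at 20 µM reaches about 50%, limit read from the data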;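 further: cells stimulated with CCL20 at 14 nM final; plate controls were DMSO with CCL20 for no effect and DMSO without agonist for full effect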
# APJ ag – agonists of human apelin receptor APJ, primary screen, CHO-K1 cells, PathHunter beta-arrestin, luminescence; P35414; activation, % at 20 µM; 330,000 compounds, 0.11% hits; 0% DMSO wells, 100% apelin;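 active means activation more than six SD over the plate average, tested at 20 µM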;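 further: 0% = DMSO alone and 100% = apelin-13 at 10 nM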
#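 Test system: CHO-K1 APJ beta-arrestin complementation cell line | Compound: Single test compound dose, 20 µM final, 1% DMSO | Incubation: Compound 90 min 25 °C, reagent 1 h | Measured by: beta-gal luminescence | Read-out basis: APJ–arrestin association signal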
# B2AR ag – beta2AR agonists driving receptor internalization, primary screen, cell-based, FAP fluorogen, flow cytometry. Am2.2-beta2AR cells. Beta-2 adrenergic receptor (Homo sapiens), P07550. 340,000 compounds, 0.43% hits. response, % (concentration not given with the values). AID 504454, 2011;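 active means response above a set limit, near 3 SD of response in nonfluorescent compounds, cut at about 42% in these data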
# Target sequence (P07550 whole entry, looked up): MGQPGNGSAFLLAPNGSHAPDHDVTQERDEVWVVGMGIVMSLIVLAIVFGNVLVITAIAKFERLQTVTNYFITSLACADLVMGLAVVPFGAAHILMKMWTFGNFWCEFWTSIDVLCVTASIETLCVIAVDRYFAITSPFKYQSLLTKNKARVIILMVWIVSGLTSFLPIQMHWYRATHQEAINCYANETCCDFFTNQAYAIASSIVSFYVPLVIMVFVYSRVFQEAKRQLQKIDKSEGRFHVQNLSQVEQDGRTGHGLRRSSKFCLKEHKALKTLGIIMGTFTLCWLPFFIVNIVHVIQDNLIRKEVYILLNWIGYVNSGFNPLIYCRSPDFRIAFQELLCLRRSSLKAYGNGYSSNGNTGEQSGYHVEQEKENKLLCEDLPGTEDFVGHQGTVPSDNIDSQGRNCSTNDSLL
# CXCR6 inh – CXCR6 receptor inhibitors, primary screen, cell-based, beta-arrestin, luminescence, CHO-K1 PathHunter, 1536-well; C-X-C chemokine receptor type 6 (Homo sapiens), O00574; inhibition, % at 20 µM; 360,000 compounds, 0.36% hits; AID 602244, 2012; in the data active means inhibition above about 34%, passing the limit was not always enough;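 further: antagonist mode with CXCL16 agonist at 10 nM final; 0% = 10 nM CXCL16 with DMSO and 100% = unstimulated wells without agonist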
# PfG6PD inh – PfG6PD enzyme inhibitors, primary screen, biochemical, fluorescence intensity, uHTS; glucose-6-phosphate dehydrogenase-6-phosphogluconolactonase (Plasmodium falciparum 3D7); PfGluPho enzyme, NADPH resazurin-diaphorase fluorescence; inhibition, % at 20 µM; 350,000 compounds, 0.78% hits;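 active means inhibition reaching at least a set limit at 20 µM in the primary screen, cut at about 59% in these data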;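 further: 0% = DMSO wells with substrate and 100% = DMSO wells lacking glucose-6-phosphate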
# APJ antagonist – antagonists of human apelin receptor APJ, primary screen, CHO-K1 cells, beta-arrestin complementation, luminescence. AID 2521, 2010. inhibition, % at 20 µM. P35414. 330,000 compounds, 0.32% hits;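 active means inhibition above about 40% at 20 µM, limit read from the data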;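 further: cells challenged with 10 nM apelin-13 agonist together with compound; plate controls were apelin-13 plus DMSO wells for no effect and DMSO wells lacking apelin-13 for full effect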
# B2AR ag CP1 – beta2AR agonists via receptor internalization, confirmation, cell-based, FAP fluorogen, flow cytometry, single point, cherry pick 1; Am2.2-beta2AR cells, FAP surface receptor; stronger effect = lower value; 1,100 compounds, 25% hits; AID 540358, 2011; shares compounds with B2AR ag; percent response (surface receptor), % at 10 µM;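 active means surface receptor percent response at or below 58%, roughly 3 SD from nonfluorescent compounds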
# FAP fluor counter – counter-screen for beta-2AR agonists: fluorescence in Am2.2 cells; shares compounds with B2AR ag; FAP fluorogen flow cytometry, fluorescence counterscreen; stronger effect = lower value; calls only at 10 µM; 1,100 tested, under 10 active; AID 588765;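 active means percent response below a set limit in fluorescence channel 1 and below 50% in channel 8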
# PfGluPho conf – PfG6PD inhibitors, hit retest, confirmation, biochemical, fluorescence intensity, single concentration; shares compounds with PfG6PD inh; recombinant PfGluPho, NADPH-diaphorase-resazurin fluorescence; inhibition, % at 20 µM; 2,400 compounds, 34% hits;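 active means inhibition of at least 50% at 20 µM in any single replicate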;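 further: 0% = DMSO with substrate and 100% = DMSO lacking glucose-6-phosphate substrate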
# Diaph ctr 10uM – diaphorase inhibitors and chemical oxidizers, confirmation, counter-screen for P. falciparum G6PD inhibitor project, biochemical, fluorescence intensity, 10 µM NADPH. shares compounds with PfG6PD inh. diaphorase-coupled resazurin reduction, NADPH 10 uM. inhibition, % at 20 µM. 820 compounds, 39% hits. AID 504862, 2011;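 active means average inhibition reaching 50% or more with the compound at 20 µM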;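 further: resorufin red fluorescence formed as diaphorase reduces resazurin using NADPH; 0% = DMSO with enzyme and 100% = DMSO without enzyme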
# Diaphorase 30uM – diaphorase inhibitors and chemical oxidizers, confirmation, counter-screen for P. falciparum G6PD inhibitor project, biochemical, fluorescence intensity, 30 µM NADPH; shares compounds with PfG6PD inh; Diaphorase/resazurin coupled assay, resorufin fluorescence; inhibition, % at 20 µM; 820 compounds, 29% hits;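 active means inhibition averaging 50% or more, tested at 20 µM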;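 further: 0% = DMSO with enzyme and 100% = DMSO wells lacking diaphorase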
# Active calls of the source: *; i = inactive; nt = not tested or not shown.
SMILES,CCR6 antagonist,APJ ag,B2AR ag,CXCR6 inh,PfG6PD inh,APJ antagonist,B2AR ag CP1,FAP fluor counter,others
COC(=O)C1=C(c2ccc(C(C)=O)cc2)C[C@@H]2CC[C@H]1N2C(=O)N1CCC(O)CC1,-3,-4,11,1,-9,6,nt,nt,
COC(=O)C1=C(c2ccc(OCc3ccccc3)cc2)C[C@@H]2CC[C@H]1N2C(=O)NCc1ccccc1OC,nt,nt,nt,8,9,nt,nt,nt,
O=S(=O)(c1ccccc1)N1CCN(S(=O)(=O)c2ccccc2)c2ccccc21,8,nt,13,-9,112*,nt,nt,nt,PfGluPho conf=45
COc1ccc(C(c2ccc(OC)cc2)C(Cl)(Cl)Cl)cc1,21,-4,3,-1,10,9,nt,nt,
NP(=O)(OCCCc1ccccc1)Oc1ccc(Cl)cc1 (stereo not given),2,5,0,2,-3,-4,nt,nt,
CC1CC2(C)C(CCC3C2CCC2(C)C(OP(=O)(N4CC4)N4CC4)CCC32)CC1=O (stereo not given),-2,nt,1,5,14,nt,nt,nt,
O=S(=O)(c1ccccc1)N1CN2CCN(C2)C1,-3,-5,-12,0,2,7,nt,nt,
Cc1nc2ccccc2c(=O)n1-c1ccc(Cl)cc1[N+](=O)[O-],-1,2,-5,-7,-42,-20,nt,nt,
CC(Cc1ccc(O)cc1)NCC(O)c1ccc(O)c(O)c1 (stereo not given),nt,nt,nt,-9,38,nt,9.6*,i,
CCCCC(CC)CNCC(O)c1ccccc1 (stereo not given),5,-1,-11,1,1,-16,nt,nt,
CNC(=O)Oc1ccc(-c2cn3cc(Cl)ccc3n2)cc1,2,1,1,-4,68*,-11,nt,nt,PfGluPho conf=47
COc1ccc(C(O)CNC(C)C)c(F)c1OC (stereo not given),5,0,-13,0,-8,-8,116,i,
CNCC(O)c1ccc(O)cc1 (stereo not given),-8,-3,nt,4,9,11,nt,nt,
NS(=O)(=O)c1ccc(-c2ccc(C=C3C(=O)NC(=O)NC3=O)o2)cc1,9,-1,6,8,78*,-10,nt,nt,PfGluPho conf=80*;Diaph ctr 10uM=7;Diaphorase 30uM=3
CCC[C@H](N[C@@H](CCC)[C@H](O)c1ccccc1)[C@H](O)c1ccccc1,5,-1,-6,5,3,20,112,i,
NS(=O)(=O)c1ccc(-c2ccc(C=C3C(=O)NC(=S)NC3=O)o2)cc1,nt,-2,nt,nt,nt,14,nt,nt,
O=C1C=C(N2CC2)c2ccccc2C1=O,nt,nt,nt,-4,100*,nt,nt,nt,PfGluPho conf=72*;Diaph ctr 10uM=54*;Diaphorase 30uM=63*
CC(NCc1cccc(Cl)c1Cl)C(O)c1ccccc1 (stereo not given),2,-2,-12,0,14,-8,109,i,
COC(=O)C1=C(c2cc3ccccc3s2)C[C@@H]2CC[C@H]1N2C(=O)NCc1ccc(C(F)(F)F)cc1,-6,-3,74*,3,22,8,89,i,
CC(C)(O)/C=C/C(=O)[C@](C)(O)C1[C@H](O)C[C@@]2(C)C3CC=C4C(C[C@H](O)[C@@H](O)C4(C)C)[C@]3(C)C(=O)C[C@]12C (stereo not given in full),8,-2,24,-5,-4,-6,nt,nt,
CCOc1c(Cl)cc(CNC(C)C(O)c2ccccc2)cc1OC (stereo not given),-3,-5,7,-3,-9,-4,107,i,
[N-]=[N+]=CC(=O)OC[C@H](N)C(=O)O,-1,2,-3,-8,0,1,nt,nt,
COC(=O)C1=C(c2ccc(OCc3ccccc3)cc2)C[C@@H]2CC[C@H]1N2C(=O)NCc1ccc(OC)c(OC)c1,17,-2,1,22,-4,-6,103,i,
NCCc1ccc(OCc2ccccc2)c(OCc2ccccc2)c1,9,-4,43*,-22,5,10,100,i,
c1ccc(Nc2ccc3ccccc3c2)cc1,-2,nt,2,-13,38,nt,nt,nt,
SMILES,CCR6 antagonist,APJ ag,B2AR ag,CXCR6 inh,PfG6PD inh,APJ antagonist,B2AR ag CP1,FAP fluor counter,others
COc1cc(OC)c(OC)cc1CNCCc1ccc(OC)c(OC)c1,-1,-2,-3,-4,-9,15,nt,nt,
CC(CCc1ccccc1)NC(C)C(O)c1ccc(O)cc1 (stereo not given),3,-5,4,-2,-2,-5,109,i,
COC(=O)C1=C(c2cc3ccccc3s2)C[C@@H]2CC[C@H]1N2C(=O)NCC1CC1,11,-4,7,0,5,6,nt,nt,
CC(C(N)=O)N1CC(c2ccc(Cl)cc2)CC1=O (stereo not given),-1,6,4,11,-8,25,nt,nt,
COc1ccc(C(O)C(C)NC(C)C(O)c2ccc(OC)cc2)cc1 (stereo not given),0,0,-1,5,-2,2,123,i,
CC(C)Nc1ccc(Nc2ccccc2)cc1,36,22,1,1,106*,-16,nt,nt,PfGluPho conf=52*;Diaph ctr 10uM=-1;Diaphorase 30uM=8
COc1cc(OC)c(OC)cc1CNC(C)C(O)c1ccccc1 (stereo not given),18,0,6,-5,-17,-3,118,i,
COc1ccc(-n2c(C)cc(C(=O)C[N+]34CCN(CC3)CC4)c2C)cc1,3,-2,0,3,-9,8,nt,nt,
CNS(=O)(=O)c1ccc(-c2ccc(C=C3C(=O)NC(=O)NC3=O)o2)cc1,-1,6,-8,-7,81*,3,nt,nt,PfGluPho conf=55*;Diaph ctr 10uM=-12;Diaphorase 30uM=-16

# Assay outcomes: PubChem BioAssay, several laboratories
